Test results taken from ChEMBL document CHEMBL1137451, “Synthesis and evaluation of antifungal properties of a series of the novel 2-amino-5-oxo-4-phenyl-5,6,7,8-tetrahydroquinoline-3-carbonitrile and its analogues” (Bioorg Med Chem, 2007).

Experiments:
Benjaminiella poitrasii [1] = test: Inhibition of Benjaminiella poitrasii chitin synthase at 4 ug/mL
Procedure, shortened: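 Chitin synthase from Benjaminiella poitrasii measured with and without compound at 4 µg/ml, using a non-radioactive chitin synthase assay. Nikkomycin Z used as reference.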

Benjaminiella poitrasii [2] = test: Inhibition of yeast hypha transition at 4 ug/mL after 4 hrs

inhibition (Benjaminiella poitrasii [1]): > 90%
SMILES: C[C@@H]([C@H](N)C(=O)N[C@H](C(=O)O)[C@H]1O[C@@H](n2ccc(=O)[nH]c2=O)[C@H](O)[C@@H]1O)[C@H](O)c1ccc(O)cn1 [NIKKOMYCIN]
inhibition at 4 µg/mL (Benjaminiella poitrasii [2]): > 90%
